From ChEMBL document CHEMBL4513216, “Probing the Open Global Health Chemical Diversity Library for Multistage-Active Starting Points for Next-Generation Antimalarials” (ACS Infect Dis, 2020)

Assay: Toxicity liver stage against HepG2, at 10uM
Format: cell-based
Set-up: test concentration 10 uM, cell line HepG2-A16-CD81EGFP
Settings: human, HepG2-A16-CD81EGFP cells; read-out: INHIBITION
Summary of the method: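 Uninfected HepG2-A16-CD81EGFP cells, 3 × 10^3 per well, 1536-well, plated on prespotted compound at 10 μM final, parasite-free screening media added to match infected plates; puromycin 10 μM positive, DMSO 0.5% negative; run in parallel with 48 h PbLuc assay at 37 °C, 5% CO2; viability by CellTiter-Glo luminescence, normalized to controls.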

| SMILES | cytotoxicity at 10 µM [%] |
| --- | --- |
| CCC1CCc2c(c3ccccc3[nH]c2=O)O1 (configuration not stated) | -1.1 |
| COc1ccc(CN2C[C@@H](F)[C@@H](OCc3nc4ccccc4[nH]3)C2)cn1 | -2.59 |
| CC(C)(C)c1coc([C@@H]2COCCN2Cc2c[nH]c3ccccc23)n1 | -1.23 |
| Cc1cc(C(=O)N2CCOC[C@H](Oc3cnccn3)C2)c(C(F)(F)F)o1 | -1.13 |
| CN(C)CCNc1c(-c2ccccc2)c(=O)c1=O | -9.11 |
| Cc1ccc(Nc2cc(N3CCN(S(C)(=O)=O)CC3)nc(C)n2)cc1 | 6.91 |
| COCCn1ccc2ccc(C(=O)O)cc21 | -9.13 |
| Cc1cccc(C(=O)N2CCCSCC2CN2CCCC2)c1 (configuration not stated) | 8.77 |
| O=C1CCC2(CCCN(C(=O)Cc3cccs3)C2)N1 (configuration not stated) | 3.76 |
| CN(C)C(=O)CN1CCC2(CCN(C(=O)N(C)C)CC2)C1=O | 0.611 |
| O=C(N1CCOCC1)N1CC[C@H]2[C@@H]1CCC(=O)N2c1ccccc1 | 6.53 |
| Cc1cc(CN2CCC3(CC2)COC(COc2ccccn2)C3)no1 (configuration not stated) | 5.8 |
| COCCNC(=O)CSCc1nc(O)c2cc(C(C)C)sc2n1 | -3.46 |
| Cc1ccc(Sc2ccc(N3CCCC(C(=O)O)C3)nn2)cc1 (configuration not stated) | -8.71 |
| COCCCN1C(=O)CC(N2CCN(c3ccc(F)cc3)CC2)C1=O (configuration not stated) | 2.57 |
| CCOC(=O)CC(c1ccc(OC)c(OC)c1)c1c(O)n[nH]c1C (configuration not stated) | 1.64 |
| Cc1cc(C)c2c(c1)C1(CC(=O)Nc3c1cnn3C(C)C)C(=O)N2 (configuration not stated) | -2.51 |
| COC(=O)CNC(=O)CSCc1nc(O)c2cc(C(C)C)sc2n1 | 7.72 |
| COc1cccc2ccn(CCC(=O)N3CCCC(C(=O)O)C3)c12 (configuration not stated) | -9.42 |
| Cc1cccn2c(=O)cc(OC(=O)c3ccccc3)nc12 | 0.64 |
| Cc1nc(C)n(CC2CN(c3ncccn3)Cc3nccn3C2)n1 (configuration not stated) | -8.5 |
| Cn1cc(CN2CC3(CCN(C(=O)c4ccoc4)C3)C2)cn1 | -8.45 |
| COCC1CC2(CCN(C(=O)c3ccc(OC)c(Cl)c3)CC2)CO1 (configuration not stated) | 15.4 |

| SMILES | cytotoxicity at 10 µM [%] |
| --- | --- |
| COC(=O)Cn1ccc(=O)c2ccc(OC)cc21 | -20.7 |
| CC(=O)N1CCOCC(Cc2ccc3c(ccn3C)c2)C1 (configuration not stated) | 4.3 |
| Nc1ncnc2nc(C3CCN(C(=O)Cc4ccc(F)cc4)C3)ccc12 (configuration not stated) | 1.76 |
| CC(C)c1ncc(CN2CCCC2c2[nH]ncc2C(=O)N(C)C)cn1 (configuration not stated) | 0.974 |
| CC(=O)NCc1nccnc1C1CCN(C(=O)c2cc[nH]n2)CC1 | -6.74 |
| O=C(Nc1nncs1)c1ccc(O)nc1 | -6.37 |
| CC(C1CC1)N(C(=O)CNc1ccc(C#N)cc1)C1CC1 (configuration not stated) | -5.28 |
| O=C(NCc1ccnc(OCC(F)(F)F)c1)NCC1CCCO1 (configuration not stated) | -4.05 |
| Cc1ccc(C2CN(CCCS(=O)(=O)C(C)C)CCO2)c(C)c1 (configuration not stated) | -2.36 |
| N#Cc1cn(C2CC2)c(=O)n(Cc2noc(-c3ccsc3)n2)c1=O | 0.836 |
| OC(CNCCc1nnc2ccccn12)c1ccc2c(c1)OCO2 (configuration not stated) | 4.06 |
| Cc1csc(C(C)(C)NCCCS(C)(=O)=O)n1 | 6.11 |
| Cc1nc(C(C)C)sc1C(C)N(C)C(=O)c1ccc(=O)n(C)n1 (configuration not stated) | -1.94 |
| CC(C)CCc1noc(CN2CCCC(CNS(N)(=O)=O)C2)n1 (configuration not stated) | 2.48 |
| NC(=O)C(NC(=O)COCCc1ccccc1)c1ccccc1F (configuration not stated) | -11 |
| O=C(NCCN1CCOCC1)NCc1ccccc1-n1cccn1 | -6.32 |
| CC(C)(C)S(=O)(=O)CCNC(=O)c1ccc2cc[nH]c2c1 | -2.61 |
| O=C(c1ccc2c(c1)CCC2)N1CCCCC1C1OCCO1 (configuration not stated) | 0.197 |
| CC(=O)N1CCN(C(=O)c2c(Cl)c3ccccc3n2C)CC1 | 12.5 |
| Cc1ncncc1C(=O)N1CCCC(n2ccnc2C)C1 (configuration not stated) | -2.17 |
| O=C(CN1CCS(=O)(=O)CC1)NCc1cccc(Br)c1 | 6.32 |
| C[S+]([O-])c1nncn1CCc1ccccc1 (configuration not stated) | -12.6 |
| Cc1ccc(N(C)C2CCN(C(=O)c3n[nH]c4c3CCC4)CC2)nn1 | 8 |

| SMILES | cytotoxicity at 10 µM [%] |
| --- | --- |
| Cc1ccc(Br)cc1C(=O)Nc1cc(C(N)=O)n(C)c1 | 1.41 |
| CC(C)OCc1noc(C2CC=CC2)n1 | 16.5 |
| c1cc(CN2CCCC2)ccc1CNc1cncc2nnnn12 | 3.99 |
| CN(C)Cc1nc(C2(NC(=O)Nc3ccccc3)CCCC2)no1 | -0.871 |
| O=S(=O)(NC1CCC2(CC1)OCCO2)c1ccccc1Br | -9.01 |
| COc1ccc(OC)c(CCNc2ncc(S(N)(=O)=O)s2)c1 | 3.75 |
| Cc1cc(CN(C)Cc2cc3c(cc2OC(F)F)OCO3)on1 | 0.658 |
| COc1ccc(OCC(=O)NC(C)c2ccc(F)cc2)c(C(=O)O)c1 (configuration not stated) | 2.89 |
| O=S(=O)(CCN1CCOC(Cn2cncn2)C1)c1ccccc1 (configuration not stated) | -9.78 |
| CSC(C)C(=O)NCCCc1cc(N)n(-c2ccccc2)n1 (configuration not stated) | 3.25 |
| CC(C)OCCOCc1cccc(NC(=O)NCCn2ccnc2)c1 | -4.63 |
| CCOCCC(=O)Nc1cccc(Oc2ccccn2)c1 | 8.32 |
| CN(Cc1cnn(C)c1)C(=O)c1ccc(=O)n(C)n1 | -7.87 |
| C[C@@H](CO)Nc1nccc(-c2cnc3sc(Cl)cn3c2=O)n1 | 2.52 |
| CO[C@H]1C[C@@H](O)C12CCN(C(=O)NCc1ccco1)CC2 | -2.04 |
| Nc1nccc(-c2cccc3ccnn23)n1 | -3.81 |
| CCC(C(=O)NC1CCN(S(C)(=O)=O)CC1)n1cccn1 (configuration not stated) | -2.42 |
| O=C(c1ccccc1)C1CCN(C(=O)CC2COCCN2)CC1 (configuration not stated) | -163 |
| O=C(CN1CCCCCC1)NCc1ccc2[nH]c(=O)[nH]c2c1 | -2.86 |
| COCc1cc(N2C[C@@H](C)[C@](O)(C3CC3)C2)ncn1 | 3.73 |
| O=C(CCCN1CCCCC1)NC(C(=O)O)c1cccc(F)c1 (configuration not stated) | 1.91 |
| O=C(NC1CC1)c1ccnc(-c2cc(NCCO)nc3[nH]ccc23)c1 | 5.61 |
| CC(=O)N1CCCN(c2nccc(-c3c(C)nn(C)c3C)n2)CC1 | 9.21 |

| SMILES | cytotoxicity at 10 µM [%] |
| --- | --- |
| COc1cccc2c(=O)n(Cc3cccnc3)cnc12 | -7.85 |
| CSCCN1CCC(NC(=O)OC(C)(C)C)CC1 | 12.3 |
| CC(C)c1cc(NC(=O)c2ccncc2)[nH]n1 | -0.396 |
| O=C(CCN1CCN(c2ccc3nncn3n2)CC1)N1CCCCC1 | -6.73 |
| COC(=O)C(NC(=O)C1CCC1)c1cc(F)ccc1F (configuration not stated) | 5.54 |
| COc1ccc(C(=O)N(C)Cc2c(C)noc2C)cn1 | -12.9 |
| O=C(NCCn1nc2ccccn2c1=O)c1sccc1-c1ccccc1 | -12.7 |
| Cn1nc2c(cc1=O)CN(Cc1nc(-c3ccccn3)no1)CC2 | -3.51 |
| CN(Cc1noc(C2CC2)n1)C1CCN(Cc2ccc(F)c(F)c2)C1 (configuration not stated) | -0.279 |
| Cc1csc(CNCc2c(C)nn(C)c2N2CCOCC2)n1 | -9.07 |
| Cn1ncc2c(=O)[nH]c(CN3CCCC3c3ccsc3)nc21 (configuration not stated) | -18 |
| Cc1nc(C)n(C2CCCN(C(=O)c3sccc3C)C2)n1 (configuration not stated) | -8.93 |
| Cc1csc(N2CCCN(C(=O)c3c(C)noc3C)CC2)n1 | -10.6 |
| Cc1cc(OCC(=O)N2CCCC(c3nccs3)C2)no1 (configuration not stated) | 0.953 |
| CCOCCN1CCN(CC(=O)N2CCC2)CC1CC (configuration not stated) | -2.15 |
| CCc1n[nH]c(C2CN(C(=O)c3ncoc3CC)CCO2)n1 (configuration not stated) | 0.567 |
| Cn1ccc(C(=O)NCc2ccc(CN3CCCCC3)cc2)cc1=O | -12.4 |
| CCc1nc(C)c(C(=O)NCCN2CCCC2)s1 | 1.94 |
| CS(=O)(=O)N1CCC(NC(=O)COc2ccccc2Cl)CC1 | -1.99 |
| COc1ncccc1NC(=O)NC1CCCN(c2ncccn2)C1 (configuration not stated) | -28.8 |
| CN(CC(=O)N1CCCCC1c1nc(C(C)(C)C)cs1)C1CC1 (configuration not stated) | -2.77 |
| COc1cccc(CN2CCCC2Cn2nc(C)nc2C)c1 (configuration not stated) | 0.665 |
| c1ccc(-c2nc(CNCCn3cccn3)cs2)cc1 | -1.56 |

| SMILES | cytotoxicity at 10 µM [%] |
| --- | --- |
| CSC(C)C(=O)N1CCCN(Cc2cnn(C(C)C)c2)CC1 (configuration not stated) | -6.29 |
| CC(NC(=O)N(C)CCCOc1ccc(F)cc1)c1nncn1C (configuration not stated) | 2.48 |
| Cc1cnn(CC2CCCCN2CC(=O)Nc2c(C)n[nH]c2C)c1 (configuration not stated) | 1.8 |
| COc1ccc(C(=O)N2CCC(Nc3ccc(C)nn3)CC2)c(F)c1 | 1.15 |
| Cc1ccc(CN2CCCC3(CCC(=O)N3)CC2)s1 (configuration not stated) | -5.84 |
| O=C(C[C@@H]1COC[C@H]2CN(C(=O)c3cccnc3)C[C@@H]12)N1CCCC1 | -118 |
| O=C(O)[C@]12CCCN(Cc3ccncc3)C[C@H]1CN(c1ncccn1)C2 | 2.59 |
| O=C(c1cnccn1)N1CCCC2(CCN(Cc3cccnc3)C2)C1 (configuration not stated) | -129 |
| CCN1CC[C@@]2(C(=O)N3CCOCC3)CCN(C(=O)NC)CC[C@@H]12 | -12.7 |
| COc1ncnc2c1CCN(Cc1nccs1)CC2 | 8.73 |
| Cn1cc(CN2CC[C@H]3O[C@H](C(=O)NCc4ccco4)CC[C@H]32)cn1 | -1.85 |
| Cc1ncsc1CN1CCO[C@H]2[C@H](Oc3ccccn3)CC[C@@H]21 | -0.762 |
| CC(=O)N1CCC2(CCN(Cc3ccccn3)C2=O)C1 (configuration not stated) | 0.0869 |
| Cc1nn(C)c(N(C)C)c1CNC1CCc2c(F)cccc21 (configuration not stated) | -5.87 |
| CC(C)[C@H](N)C(=O)N1CCSc2ccccc2C1 | -5.53 |
| Cc1cc(C)c(CNCC(O)c2ccc(F)c(F)c2)c(C)c1 (configuration not stated) | 6.59 |
| CC(C)C(=O)N1CC[C@@H]2[C@H](CC1)N(Cc1cccnc1)CCS2(=O)=O | -7.77 |
| CCCS(=O)(=O)N1C[C@@H]2C[C@H](C(=O)N3CCOCC3)[C@H](C1)O2 | -1.95 |
| Cc1ccc(-n2cc3[nH]c(=O)[nH]n3c2=O)cc1 | 1.22 |
| CC(=O)Nc1c(C)noc1C=Cc1ccc(S(=O)(=O)N2CCCC2)cc1 | 0.931 |
